Assay [1] is described as follows: Selectivity for nNOS over eNOS.
The nature of assay [2]: Selectivity for nNOS over iNOS.
The target of assay [3] is T1, Nitric oxide synthase, inducible (Mus musculus, UniProt P29477).
T1 sequence (P29477 whole entry): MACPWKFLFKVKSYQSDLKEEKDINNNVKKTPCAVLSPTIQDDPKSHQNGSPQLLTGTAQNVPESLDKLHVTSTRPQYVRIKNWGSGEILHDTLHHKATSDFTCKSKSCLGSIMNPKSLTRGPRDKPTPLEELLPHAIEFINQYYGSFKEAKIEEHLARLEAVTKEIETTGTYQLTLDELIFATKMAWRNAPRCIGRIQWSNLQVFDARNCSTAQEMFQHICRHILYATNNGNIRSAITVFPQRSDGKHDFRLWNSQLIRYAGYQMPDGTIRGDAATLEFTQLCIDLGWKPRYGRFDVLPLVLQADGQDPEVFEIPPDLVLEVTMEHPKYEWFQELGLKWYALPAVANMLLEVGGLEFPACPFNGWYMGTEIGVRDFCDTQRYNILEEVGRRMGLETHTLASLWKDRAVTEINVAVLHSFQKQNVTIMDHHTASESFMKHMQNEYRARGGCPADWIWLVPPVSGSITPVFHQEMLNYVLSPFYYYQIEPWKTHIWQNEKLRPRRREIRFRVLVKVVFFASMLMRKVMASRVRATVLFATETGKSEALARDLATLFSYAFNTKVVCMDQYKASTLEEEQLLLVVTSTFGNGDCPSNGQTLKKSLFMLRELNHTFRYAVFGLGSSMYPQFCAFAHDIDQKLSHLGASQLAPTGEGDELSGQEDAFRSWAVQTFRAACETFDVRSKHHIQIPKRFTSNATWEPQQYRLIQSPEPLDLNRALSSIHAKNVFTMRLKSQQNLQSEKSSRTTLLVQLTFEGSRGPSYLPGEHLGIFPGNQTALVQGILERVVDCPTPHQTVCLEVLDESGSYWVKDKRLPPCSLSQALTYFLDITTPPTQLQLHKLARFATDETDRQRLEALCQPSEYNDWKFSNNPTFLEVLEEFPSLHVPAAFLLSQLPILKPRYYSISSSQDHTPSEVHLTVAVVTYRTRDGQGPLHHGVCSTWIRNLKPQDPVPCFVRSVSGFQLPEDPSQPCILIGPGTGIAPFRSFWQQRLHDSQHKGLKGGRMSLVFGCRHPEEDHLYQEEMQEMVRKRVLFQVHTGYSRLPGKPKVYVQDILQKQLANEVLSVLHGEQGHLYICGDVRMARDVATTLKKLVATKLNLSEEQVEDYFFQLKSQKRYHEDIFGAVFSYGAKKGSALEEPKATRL
Kind of assay: Inhibition of recombinant mouse macrophage iNOS expressed in Escherichia coli. In short, it runs like this:
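Enzyme purified from E. coli, added to start the reaction. Conditions: 30 °C, 100 mM Hepes pH 7.4, 10 µM L-arginine, 100 µM DTT, 100 µM NADPH, 6.5 µM H4B, […], no added Ca2+ or calmodulin. NO capture was read as the A400 rise over 1 min.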

A further assay concerns the target T2, Nitric oxide synthase 3 (Bos taurus, UniProt P29473).
T2 sequence (P29473 whole entry): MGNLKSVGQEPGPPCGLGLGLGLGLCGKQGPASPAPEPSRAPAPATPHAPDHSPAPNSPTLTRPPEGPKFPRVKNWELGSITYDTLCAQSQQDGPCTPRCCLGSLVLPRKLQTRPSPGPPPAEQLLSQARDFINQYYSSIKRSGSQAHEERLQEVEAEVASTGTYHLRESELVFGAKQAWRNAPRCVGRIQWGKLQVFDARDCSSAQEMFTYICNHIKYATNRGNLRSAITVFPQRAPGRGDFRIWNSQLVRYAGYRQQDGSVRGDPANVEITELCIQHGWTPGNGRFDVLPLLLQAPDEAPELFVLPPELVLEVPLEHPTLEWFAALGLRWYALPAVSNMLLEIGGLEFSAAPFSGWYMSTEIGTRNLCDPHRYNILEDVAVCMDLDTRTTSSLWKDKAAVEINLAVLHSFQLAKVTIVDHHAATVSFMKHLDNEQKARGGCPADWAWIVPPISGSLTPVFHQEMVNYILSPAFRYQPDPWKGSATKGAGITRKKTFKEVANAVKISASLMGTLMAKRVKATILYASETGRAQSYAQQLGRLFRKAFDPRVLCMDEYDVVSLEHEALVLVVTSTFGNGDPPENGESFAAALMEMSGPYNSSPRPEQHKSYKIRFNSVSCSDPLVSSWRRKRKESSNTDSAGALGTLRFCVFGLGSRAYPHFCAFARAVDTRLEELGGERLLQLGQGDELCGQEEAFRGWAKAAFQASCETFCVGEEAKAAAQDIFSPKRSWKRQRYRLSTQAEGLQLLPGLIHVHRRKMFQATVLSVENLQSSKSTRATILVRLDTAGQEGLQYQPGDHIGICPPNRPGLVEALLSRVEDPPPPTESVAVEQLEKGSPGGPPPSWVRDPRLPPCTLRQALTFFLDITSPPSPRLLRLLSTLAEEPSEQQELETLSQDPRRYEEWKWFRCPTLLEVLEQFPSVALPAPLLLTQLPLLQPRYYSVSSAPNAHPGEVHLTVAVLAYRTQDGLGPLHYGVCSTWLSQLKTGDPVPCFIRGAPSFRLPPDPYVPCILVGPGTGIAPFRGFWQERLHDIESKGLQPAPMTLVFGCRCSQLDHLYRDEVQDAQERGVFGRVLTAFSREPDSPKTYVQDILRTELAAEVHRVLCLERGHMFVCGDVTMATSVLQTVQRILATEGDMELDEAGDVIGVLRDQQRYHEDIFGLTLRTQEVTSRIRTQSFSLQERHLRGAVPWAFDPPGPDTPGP
As to the kind of experiment: Inhibition of recombinant bovine eNOS expressed in Escherichia coli.

Another assay deals with Nitric oxide synthase 1 (Rattus norvegicus, UniProt P29476). As to the kind of experiment: Inhibition of recombinant rat brain nNOS expressed in Escherichia coli.

Structures are written as SMILES. pIC50, pKi: −log10 of the molar value.

Here are results for 13 compounds from ChEMBL document CHEMBL1149653, “Hydroxyethylene isosteres of selective neuronal nitric oxide synthase inhibitors” (Bioorg Med Chem, 2007).

Chain of Nitric oxide synthase 1 (P29476 whole entry): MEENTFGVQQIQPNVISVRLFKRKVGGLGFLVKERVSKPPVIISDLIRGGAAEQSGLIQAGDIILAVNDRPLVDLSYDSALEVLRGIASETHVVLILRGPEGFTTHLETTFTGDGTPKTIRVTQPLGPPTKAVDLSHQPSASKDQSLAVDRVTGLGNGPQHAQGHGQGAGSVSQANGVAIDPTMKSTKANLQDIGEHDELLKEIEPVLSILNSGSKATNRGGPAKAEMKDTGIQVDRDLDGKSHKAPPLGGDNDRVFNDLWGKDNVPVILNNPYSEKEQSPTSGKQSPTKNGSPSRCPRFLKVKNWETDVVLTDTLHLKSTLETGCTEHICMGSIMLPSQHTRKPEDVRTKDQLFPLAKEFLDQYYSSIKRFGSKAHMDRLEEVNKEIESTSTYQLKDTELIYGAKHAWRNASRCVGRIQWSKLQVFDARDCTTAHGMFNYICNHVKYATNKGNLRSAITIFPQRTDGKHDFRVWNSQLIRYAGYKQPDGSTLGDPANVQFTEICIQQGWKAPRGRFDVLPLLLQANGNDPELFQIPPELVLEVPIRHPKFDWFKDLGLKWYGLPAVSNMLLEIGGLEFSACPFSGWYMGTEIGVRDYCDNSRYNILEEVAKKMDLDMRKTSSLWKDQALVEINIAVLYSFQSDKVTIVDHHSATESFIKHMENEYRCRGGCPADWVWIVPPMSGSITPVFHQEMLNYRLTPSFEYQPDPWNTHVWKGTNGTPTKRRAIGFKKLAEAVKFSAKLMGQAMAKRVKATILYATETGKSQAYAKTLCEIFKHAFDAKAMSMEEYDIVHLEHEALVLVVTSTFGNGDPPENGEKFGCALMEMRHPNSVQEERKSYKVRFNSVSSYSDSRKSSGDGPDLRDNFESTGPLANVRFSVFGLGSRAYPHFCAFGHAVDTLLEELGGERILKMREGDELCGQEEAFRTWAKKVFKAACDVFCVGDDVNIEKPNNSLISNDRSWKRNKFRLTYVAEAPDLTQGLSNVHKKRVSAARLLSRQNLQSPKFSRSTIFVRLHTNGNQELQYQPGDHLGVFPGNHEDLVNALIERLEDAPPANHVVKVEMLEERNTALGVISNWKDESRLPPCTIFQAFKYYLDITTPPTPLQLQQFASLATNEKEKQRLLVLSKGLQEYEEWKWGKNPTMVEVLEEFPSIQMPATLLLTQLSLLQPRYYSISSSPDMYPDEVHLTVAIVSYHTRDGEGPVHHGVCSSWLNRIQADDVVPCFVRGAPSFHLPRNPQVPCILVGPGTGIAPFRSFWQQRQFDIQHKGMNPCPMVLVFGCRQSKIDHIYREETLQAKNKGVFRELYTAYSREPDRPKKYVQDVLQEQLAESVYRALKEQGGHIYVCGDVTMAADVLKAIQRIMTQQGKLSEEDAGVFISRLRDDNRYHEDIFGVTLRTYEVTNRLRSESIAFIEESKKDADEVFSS

With `N=C(NCCC[C@H](N)C[C@H](O)CCN)N[N+](=O)[O-]`, the Ratio IC50 in assay [1] was 143; in assay [2], 18.
The term pIC50 denotes −log10 of the IC50, conventionally taken in molar units. In the case of `NC(=NCCC[C@H](N)C[C@@H](O)CCO)N[N+](=O)[O-]`, the pIC50 in assay [3] is 3.48; at Nitric oxide synthase 3, 2.96; on Nitric oxide synthase 1 it was 3.97.
`NC(=NCCC[C@H](N)C[C@@H](O)CCCO)N[N+](=O)[O-]`: the pIC50 in assay [3] was 3.28; on Nitric oxide synthase 3, 2.59; on Nitric oxide synthase 1, 3.59.
As for `N=C(NCCC[C@H](N)C[C@H](O)CCO)N[N+](=O)[O-]`, the results for the Ratio IC50 in assay [1] and in assay [2] were 9.9 and 7.7, respectively.
What is called pKi is the Ki on a negative log10 scale, so that one unit is a factor of ten. Take `N=C(NCCC[C@H](N)C[C@H](O)CCCN)N[N+](=O)[O-]`: the pIC50 was 3.50 in assay [3], 2.82 at Nitric oxide synthase 3 and 5.17 on Nitric oxide synthase 1. Besides, the Ratio IC50 in assay [1] amounted to 225; in assay [2], 33. For the same compound, the negative-log Ki (pKi) at Nitric oxide synthase 1 was 6.08.
With `NCCC[C@H](O)C[C@@H](N)CCCN=C(N)N[N+](=O)[O-]`, the pIC50 was 3.44 in assay [3], 2.86 at Nitric oxide synthase 3 and 4.63 on Nitric oxide synthase 1. In addition, on Nitric oxide synthase 1, the pKi was 5.55.
Regarding `NCC[C@@H](O)C[C@@H](N)CCCN=C(N)N[N+](=O)[O-]`, the pIC50 is 3.78 in assay [3], 2.87 on Nitric oxide synthase 3 and 5.03 at Nitric oxide synthase 1. Moreover, the pKi at Nitric oxide synthase 1 was 5.96.
`N=C(NCCC[C@H](N)C[C@@H](O)CCCN)N[N+](=O)[O-]`: the Ratio IC50 was 59 in assay [1] and 15 in assay [2].
For the compound `NC(=NCCC[C@H](N)C[C@H](O)CCO)N[N+](=O)[O-]`, the results for the pIC50 (in assay [3]; at Nitric oxide synthase 3; at Nitric oxide synthase 1) were 2.89, 2.78 and 3.77, respectively.
Regarding `N=C(NCCC[C@H](N)C[C@@H](O)CCN)N[N+](=O)[O-]`, the pIC50 in assay [3] is 3.59; at Nitric oxide synthase 3 it was 2.94; on Nitric oxide synthase 1, 5.62. Further, the Ratio IC50 in assay [1] amounted to 475; in assay [2], 107. The pKi at Nitric oxide synthase 1 is 6.54.
As for `N=C(NCCC[C@H](N)C[C@@H](O)CCO)N[N+](=O)[O-]`, the Ratio IC50 came out at 10.2 in assay [1] and 3.1 in assay [2].
For the compound `N=C(NCCC[C@H](N)C[C@@H](O)CCCO)N[N+](=O)[O-]`, the Ratio IC50 in assay [1] turned out to be 10.1; in assay [2] it was 2.1.
Consider `N=C(NCCC[C@H](N)C[C@H](O)CCCO)N[N+](=O)[O-]`, for which the figures for the pIC50 (in assay [3]; at Nitric oxide synthase 3; on Nitric oxide synthase 1) were 3.58, 3.06 and 3.31, respectively. Moreover, the Ratio IC50 in assay [1] was found to be 1.8; in assay [2] it was 0.54.
